In ChEMBL document CHEMBL1125367 (J Med Chem, 1992):
pIC50: −log10 of the molar value.

Key:
[1] = molecular target: D(1A) dopamine receptor (Rattus norvegicus) (UniProt P18901); experiment: Percent stimulation of adenylate cyclase activity at dopamine receptor D1 of Rat Striatum at 1 uM; type: functional; conditions: values are per cent of control
[2] = molecular target: D(2) dopamine receptor (Rattus norvegicus) (UniProt P61169); experiment: The percentage inhibition of adenylate cyclase activity of compound was measured on dopamine receptor D2 of Rat Striatum at 0.01 micro M; conditions: values are per cent of control
Summary of the method: (§1)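 D-2 inhibition of basal adenylate cyclase in rat striatal synaptic membranes, 20-30 μg protein. Medium: Tris-HCl pH 7.4, 100 mM NaCl, 0.5 mM ATP, 50 μM GTP, IBMX, [α-32P]ATP, with 0.1 μM SCH 23390 present to block D-1. Incubation 20 min at 25 °C, followed by double-column cAMP isolation. Activity is given as % of basal, quadruplicates, three experiments.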

[3] = molecular target: D(2) dopamine receptor (Rattus norvegicus) (UniProt P61169); experiment: The percentage inhibition of adenylate cyclase activity of compound was measured on dopamine receptor D2 of Rat Striatum at 10 micro M; conditions: values are per cent of control; summary of the method: as §1
[4] = molecular target: D(1A) dopamine receptor (Rattus norvegicus) (UniProt P18901); experiment: The percentage stimulation of adenylate cyclase activity of compound was measured on dopamine receptor D1 of Rat Striatum at 0.01 uM; type: functional
[5] = molecular target: D(2) dopamine receptor (Rattus norvegicus) (UniProt P61169); experiment: The percentage inhibition of adenylate cyclase activity of compound was measured on dopamine receptor D2 of Rat Striatum at 1 micro M; conditions: values are per cent of control; summary of the method: as §1
[6] = molecular target: D(1A) dopamine receptor (Rattus norvegicus) (UniProt P18901); experiment: The percentage stimulation of adenylate cyclase activity of compound was measured on dopamine receptor D1 of Rat Striatum at 0.1 uM; type: functional
[7] = molecular target: D(2) dopamine receptor (Rattus norvegicus) (UniProt P61169); experiment: The percentage inhibition of adenylate cyclase activity of compound was measured on dopamine receptor D2 of Rat Striatum at 0.1 micro M; conditions: values are per cent of control; summary of the method: as §1
[8] = molecular target: D(1A) dopamine receptor (Rattus norvegicus) (UniProt P18901); experiment: The percentage stimulation of adenylate cyclase activity of compound was measured on dopamine receptor D1 of Rat Striatum at 10 uM; type: functional; conditions: values are per cent of control
[9] = molecular target: D(1A) dopamine receptor (Rattus norvegicus) (UniProt P18901); experiment: Selectivity index of D1 receptor to that of D2 receptor was determined
Summary of the method: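 Index equals IC50 at D-1 ([3H]SCH 23390 binding) divided by IC50 at D-2 ([3H]spiperone binding), both measured in rat striatal membrane competition assays.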

D(2) dopamine receptor = D(2) dopamine receptor (Rattus norvegicus, UniProt P61169); experiment: Inhibitory activity against [3H]spiperone in Rat Striatal membrane; type: cell membranes
D(1A) dopamine receptor [10] = molecular target: T1, D(1A) dopamine receptor (Rattus norvegicus, UniProt P18901); experiment: (§2) Inhibitory activity against [3H]-SCH- 23390 in Rat Striatal membrane; type: cell membranes
D(1A) dopamine receptor [11] = molecular target: T1, D(1A) dopamine receptor; experiment: as §2; type: cell membranes; remark: listed apart in the source
Summary of the method: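 Competition binding on rat striatal membranes. The D-1 site was labelled with [3H]SCH 23390 and the D-2 site with [3H]spiperone. IC50 is the concentration giving half-maximal inhibition of binding, reported as mean ± SEM.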

[12] = molecular target: D(1A) dopamine receptor (Rattus norvegicus) (UniProt P18901); experiment: The percentage stimulation of adenylate cyclase activity of compound was measured on dopamine receptor D1 of Rat Striatum at 0.1uM; type: functional

Sequence of D(1A) dopamine receptor (Rattus norvegicus) (P18901 whole entry): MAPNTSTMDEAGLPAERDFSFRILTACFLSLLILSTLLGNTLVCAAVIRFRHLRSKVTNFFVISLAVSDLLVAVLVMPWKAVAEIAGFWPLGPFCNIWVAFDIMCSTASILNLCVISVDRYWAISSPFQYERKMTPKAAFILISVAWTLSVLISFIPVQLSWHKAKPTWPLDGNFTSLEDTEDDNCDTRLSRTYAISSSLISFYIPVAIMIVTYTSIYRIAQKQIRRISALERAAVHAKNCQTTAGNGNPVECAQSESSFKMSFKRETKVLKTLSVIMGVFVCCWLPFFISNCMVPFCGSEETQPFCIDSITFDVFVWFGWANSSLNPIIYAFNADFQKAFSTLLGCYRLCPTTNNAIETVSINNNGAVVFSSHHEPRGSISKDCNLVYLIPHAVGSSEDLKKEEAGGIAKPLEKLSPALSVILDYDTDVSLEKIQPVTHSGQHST
T1 sequence (P18901 whole entry): as above
Sequence of D(2) dopamine receptor (Rattus norvegicus) (P61169 whole entry): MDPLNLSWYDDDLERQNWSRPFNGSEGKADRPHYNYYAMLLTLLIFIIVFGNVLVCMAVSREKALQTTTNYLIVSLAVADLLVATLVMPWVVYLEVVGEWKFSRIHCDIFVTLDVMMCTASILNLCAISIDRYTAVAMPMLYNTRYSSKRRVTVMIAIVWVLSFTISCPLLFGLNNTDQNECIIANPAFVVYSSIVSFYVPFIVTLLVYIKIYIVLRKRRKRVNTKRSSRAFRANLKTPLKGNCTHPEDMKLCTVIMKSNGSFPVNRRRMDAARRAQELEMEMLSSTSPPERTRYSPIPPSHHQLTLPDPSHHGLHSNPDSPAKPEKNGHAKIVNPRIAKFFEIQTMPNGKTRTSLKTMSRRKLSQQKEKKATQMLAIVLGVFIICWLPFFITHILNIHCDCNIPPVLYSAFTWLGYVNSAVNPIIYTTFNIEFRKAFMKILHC
Sequence of D(2) dopamine receptor (P61169 whole entry): as above

For `NCCc1ccc(O)c(O)c1`, the residual activity [1] was 110%, the residual activity [2] was 95% and the residual activity [3] was 83%. For the same molecule, the stimulation [4] was 104%, the residual activity [5] was 87% and the stimulation [6] was 113%. The residual activity [7] was 92%.

With `Br.CCCN(CCC)CCc1ccc(Cl)c(O)c1` the residual activity [8] was 115%, the Ratio [9] was 3.93 and the residual activity [1] was 105%. It also gave a residual activity [2] of 96%, a pIC50 (D(2) dopamine receptor) of 4.89 and a pIC50 (D(1A) dopamine receptor [10]) of 4.29. The residual activity [3] was 86%, the residual activity [5] was 90% and the stimulation [6] was 101%. For the same molecule, the residual activity [7] was 88%.

`Br.NCCc1ccc(Cl)c(O)c1` gave a residual activity [8] of 105%, a Ratio [9] of 0.96 and a residual activity [1] of 95%. For the same molecule, the residual activity [2] was 101%, the pIC50 (D(2) dopamine receptor) was 4.58 and the pIC50 (D(1A) dopamine receptor [10]) was 4.60. The residual activity [3] was 84%, the residual activity [5] was 87% and the stimulation [6] was 98%. It also gave a residual activity [7] of 90%.

Molecule `CCCN(CCc1ccc(O)cc1)CCc1ccc(Cl)c(O)c1` has a residual activity [8] of 136%, a Ratio [9] of 20.1 and a residual activity [1] of 136%. The residual activity [2] was 92%, the pIC50 (D(2) dopamine receptor) was 6.05 and the pIC50 (D(1A) dopamine receptor [11]) was 4.74. The residual activity [3] was 74%, the residual activity ([4]; values are per cent of control) was 126% and the residual activity [5] was 74%. For the same molecule, the residual activity ([6]; values are per cent of control) was 130% and the residual activity [7] was 81%.

Work on `CCCN(CCc1cccc(O)c1)CCc1ccc(Cl)c(O)c1` yielded a residual activity [8] of 128%, a Ratio [9] of 15.3 and a residual activity [1] of 125%. For the same molecule, the residual activity [2] was 94%, the pIC50 (D(2) dopamine receptor) was 6.14 and the pIC50 (D(1A) dopamine receptor [10]) was 4.95. It also gave a residual activity [3] of 81%, a stimulation [4] of 103% and a residual activity [5] of 83%. The stimulation [6] was 116% and the residual activity [7] was 91%.

With `CCCN(CCc1ccccc1)CCc1ccc(Cl)c(O)c1` the residual activity [8] was 128%, the Ratio [9] was 17.6 and the residual activity [1] was 118%. It also gave a residual activity [2] of 93%, a pIC50 (D(2) dopamine receptor) of 5.86 and a pIC50 (D(1A) dopamine receptor [10]) of 4.61. The residual activity [3] was 76%, the stimulation [4] was 104% and the residual activity [5] was 78%. The stimulation [6] was 113% and the residual activity [7] was 86%.

`Br.CCCN(CCCc1ccc(O)cc1)CCc1ccc(Cl)c(O)c1` was tested, and the residual activity [8] was 110%, the Ratio [9] was 19.9 and the residual activity [1] was 100%. For the same molecule, the residual activity [2] was 96.4%, the pIC50 (D(2) dopamine receptor) was 6.07 and the pIC50 (D(1A) dopamine receptor [10]) was 4.77. It also gave a residual activity [5] of 82%, a residual activity [7] of 86% and a stimulation [12] of 101%.

`CCCN(CCc1ccccc1)CCc1cccc(O)c1` showed a Ratio [9] of 124, a pIC50 (D(2) dopamine receptor) of 6.12 and a pIC50 (D(1A) dopamine receptor [10]) of 4.03. It also gave a residual activity [3] of 84%, a residual activity [5] of 86% and a residual activity [7] of 95%.
